Experiment [1] has as its system Brassica napus. Description: Herbicidal activity against Brassica napus (oilseed rape) assessed as inhibition of root elongation after 5 days by petri dish culture method. The class given is functional, organism-based.
For experiment [2], the system named is Brassica napus. The experiment in a line: Herbicidal activity against Brassica napus (oilseed rape) assessed as inhibition of stalk growth at 1 mg/L after 5 days by petri dish culture method relative to control. The class given is functional. To be noted: 120 h, read-out: GI. The essentials:
(§1)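 Test solutions were made in DMF, emulsified with Tween 80, and diluted with water, then added to Petri dishes lined with two filter papers. Twenty rape and twenty barnyard grass seeds were incubated 5 days at 23 ± 1 °C, 60 ± 5% humidity, 10 Klux, 12 h/day light. Mean length of 10 roots and 10 stems gave percent inhibition versus distilled-water controls.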

Experiment [3] deals with Brassica napus. The experiment in a line: Herbicidal activity against Brassica napus (oilseed rape) assessed as inhibition of stalk growth at 10 mg/L after 5 days by petri dish culture method relative to control. Type of experiment: functional. The note with it: 120 h, read-out: GI. In outline: as §1
In experiment [4] the test system is Echinochloa crus-galli. The experiment in a line: Herbicidal activity against Echinochloa crus-galli (barnyard grass) assessed as inhibition of stalk growth at 1 mg/L after 5 days by petri dish culture method relative to control. The class given is functional. To be noted: 120 h, read-out: GI. The essentials:
as §1

Experiment [5] has as its system Echinochloa crus-galli. Description: Herbicidal activity against Echinochloa crus-galli (barnyard grass) assessed as inhibition of stalk growth at 10 mg/L after 5 days by petri dish culture method relative to control. The class given is functional. To be noted: 120 h, read-out: GI. The essentials:
as §1

Experiment [6] relates to Brassica napus. The experiment in a line: Herbicidal activity against Brassica napus (oilseed rape) assessed as inhibition of root growth at 1 mg/L after 5 days by petri dish culture method relative to control. The class given is functional. To be noted: 120 h, read-out: GI. The essentials:
as §1

In experiment [7] the test system is Brassica napus. Description: Herbicidal activity against Brassica napus (oilseed rape) assessed as inhibition of root growth at 10 mg/L after 5 days by petri dish culture method relative to control. The class given is functional. The note with it: 120 h, read-out: GI. In outline:
as §1

The test system of experiment [8] is Echinochloa crus-galli. The experiment in a line: Herbicidal activity against Echinochloa crus-galli (barnyard grass) assessed as inhibition of root growth at 1 mg/L after 5 days by petri dish culture method relative to control. The class given is functional. The note with it: 120 h, read-out: GI. The essentials: as §1
Experiment [9] has as its system Echinochloa crus-galli. Description: Herbicidal activity against Echinochloa crus-galli (barnyard grass) assessed as inhibition of root growth at 10 mg/L after 5 days by petri dish culture method relative to control. The class given is functional. The note with it: 120 h, read-out: GI. In outline:
as §1

Take `O=c1oc(COc2ccc(Cl)cc2Cl)nc2ccccc12`: in the experiment on Brassica napus [1], the IC50 was 10.34 µmol.

`O=c1oc(COc2ccc(Cl)cc2Cl)nc2ccc(Cl)cc12`: in the experiment with Brassica napus [1], the IC50 was 10.73 µmol.

As to `Nn1c(COc2ccc(Cl)cc2Cl)nc2ccccc2c1=O`, the IC50 with Brassica napus [1] was determined as 224.37 µmol.

As to `O=c1oc(COc2ccc(Cl)cc2Cl)nc2cccc(Cl)c12`, the IC50 with Brassica napus [1] came out at 43.54 µmol.

Regarding `COc1cc2nc(COc3ccc(Cl)cc3)oc(=O)c2cc1OC`, in the experiment with Brassica napus [1], the IC50 worked out at 80.14 µmol.

For `COc1cc2nc(COc3ccc(Cl)cc3Cl)n(N)c(=O)c2cc1OC`, the IC50 in the experiment on Brassica napus [1] was 167.59 µmol.

For the compound `O=c1oc(COc2ccc(Cl)cc2)nc2ccccc12`, the IC50 in the experiment on Brassica napus [1] was 30.37 µmol.

Consider `Cn1c(COc2ccc(Cl)cc2Cl)nc2c(Cl)cccc2c1=O`, for which the inhibition of growth at 1 µg/mL is -8.8% in the experiment with Brassica napus [2], 1.4% in the experiment with Echinochloa crus-galli [4], 32.3% with Brassica napus [6] and 12.3% in the experiment on Echinochloa crus-galli [8]. Also, the inhibition of growth at 10 µg/mL is -2.4% with Brassica napus [3], 0% in the experiment with Echinochloa crus-galli [5], 44.5% in the experiment with Brassica napus [7] and 34.6% in the experiment on Echinochloa crus-galli [9].

On to `O=c1oc(COc2ccc(Cl)cc2)nc2cccc(Cl)c12`, for which the IC50 with Brassica napus [1] stood at 138.24 µmol.

With `Nn1c(COc2ccc(Cl)cc2Cl)nc2c(Cl)cccc2c1=O`, the inhibition of growth at 1 µg/mL with Brassica napus [2] was 92.3%; with Echinochloa crus-galli [4], -7.2%; in the experiment on Brassica napus [6], 93.6%; in the experiment with Echinochloa crus-galli [8], 24.3%. The inhibition of growth at 10 µg/mL is 95.7% with Brassica napus [3], 38.1% in the experiment on Echinochloa crus-galli [5], 98.2% with Brassica napus [7] and 68.5% in the experiment on Echinochloa crus-galli [9]. In the experiment with Brassica napus [1], the IC50 worked out at 27.23 µmol.

On to `Cn1c(COc2ccc(Cl)cc2)nc2cccc(Cl)c2c1=O`, for which the IC50 in the experiment on Brassica napus [1] is 201.13 µmol.

On to `O=c1oc(COc2ccc(Cl)cc2Cl)nc2cc(Cl)ccc12`, for which the IC50 in the experiment with Brassica napus [1] amounted to 11.05 µmol.

Take `O=c1oc(COc2ccc(Cl)cc2)nc2ccc(Cl)cc12`: the IC50 with Brassica napus [1] was determined as 22.32 µmol.

Consider `COc1cc2nc(COc3ccc(Cl)cc3Cl)oc(=O)c2cc1OC`, for which the IC50 in the experiment with Brassica napus [1] amounted to 142.22 µmol.

In the case of `COc1ccc(Cl)cc1Cl`, the inhibition of growth at 1 µg/mL in the experiment on Brassica napus [2] worked out at 89.1%; in the experiment on Echinochloa crus-galli [4], 45.5%; in the experiment with Brassica napus [6], 91%; in the experiment with Echinochloa crus-galli [8], 67.3%. For the same compound, the inhibition of growth at 10 µg/mL was determined as 93.6% with Brassica napus [3], 76.2% with Echinochloa crus-galli [5], 100% in the experiment on Brassica napus [7] and 99.1% with Echinochloa crus-galli [9]. Moreover, the IC50 in the experiment on Brassica napus [1] is 6.06 µmol.

The values are drawn from ChEMBL document CHEMBL3045731, “Facile synthesis and herbicidal evaluation of 4H-3,1-benzoxazin-4-ones and 3H-quinazolin-4-ones with 2-phenoxymethyl substituents” (Molecules, 2012).
